Assay [1] in a line: Platelet P2T receptor antagonist activity in human platelet assay. Format: functional. In a few lines: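 Human washed platelets in modified Tyrode buffer, stimulated to aggregate with ADP; aggregation followed turbidimetrically. Inhibition measured across a concentration range, pIC50 calculated from the concentration-response. Mean of four determinations (nine for one compound).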

The species entered for a further assay is Rattus norvegicus. The assay is described as follows: Recovery of ADP-induced platelet aggregation 20 minutes post dose. mean of four determinations and spread of results. It is filed as functional. In outline:
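Anesthetized rat; ADP-induced platelet aggregation measured 20 min after dosing to gauge recovery of aggregation (functional kinetics). Mean of four determinations, with spread of results.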

On to `Nc1ncnc2c1ncn2[C@@H]1O[C@H](COP(=O)(O)OP(=O)(O)C(Cl)(Cl)P(=O)(O)O)[C@@H](O)[C@H]1O`, for which the “Log IC50” value in assay [1] is reported as -3.5. As to `CCSc1nc(N)c2ncn([C@@H]3O[C@H](COP(=O)(O)OP(=O)(O)C(Cl)(Cl)P(=O)(O)O)[C@@H](O)[C@H]3O)c2n1`, the “Log IC50” value in assay [1] is on record as -6.53. On the same count and under the same terms, under `Nc1ncnc2c1ncn2[C@@H]1O[C@H](COP(=O)(O)OP(=O)(O)C(F)(F)P(=O)(O)O)[C@@H](O)[C@H]1O` stands -3.5; under `CCCSc1nc(N)c2ncn([C@@H]3O[C@H](COP(=O)(O)OP(=O)(O)C(F)(F)P(=O)(O)O)[C@@H](O)[C@H]3O)c2n1`, -8.16. Take `CCCSc1nc(NCC(F)(F)F)c2ncn([C@@H]3O[C@H](COP(=O)(O)OP(=O)(O)C(Cl)(Cl)P(=O)(O)O)[C@@H](O)[C@H]3O)c2n1`: the “Log IC50” value in assay [1] was -9.48. The “Recovery of ADP-induced platelet aggregation” value (from here on “Recovery”) in the assay filed under Rattus norvegicus came to 10%. `CCCSc1nc(NCCSC)c2ncn([C@@H]3O[C@H](COP(=O)(O)OP(=O)(O)C(Cl)(Cl)P(=O)(O)O)[C@@H](O)[C@H]3O)c2n1`: in assay [1], the “Log IC50” value is recorded as -9.42. Besides, the “Recovery” value in the assay filed under Rattus norvegicus came to 33%.

As to `COCCNc1nc(SCCC(F)(F)F)nc2c1ncn2[C@@H]1O[C@H](COP(=O)(O)OP(=O)(O)C(Cl)(Cl)P(=O)(O)O)[C@@H](O)[C@H]1O`, the “Log IC50” value in assay [1] was -8.02. Besides, in the assay listed under Rattus norvegicus, the “Recovery” value was found to be 64%. Regarding `O=P(O)(OC[C@H]1O[C@@H](n2cnc3c(NCC(F)(F)F)nc(SCCC(F)(F)F)nc32)[C@H](O)[C@@H]1O)OP(=O)(O)C(Cl)(Cl)P(=O)(O)O`, in assay [1], the “Log IC50” value is on record as -9.14. Further, the “Recovery” value in the assay listed under Rattus norvegicus was 6%.

For the molecule `Nc1nc(SCCC(F)(F)F)nc2c1ncn2[C@@H]1O[C@H](COP(=O)(O)OP(=O)(O)C(Cl)(Cl)P(=O)(O)O)[C@@H](O)[C@H]1O`, the “Log IC50” value in assay [1] was -8.87. With `CCCSc1nc(NCCOC)c2ncn([C@@H]3O[C@H](COP(=O)(O)OP(=O)(O)C(Cl)(Cl)P(=O)(O)O)[C@@H](O)[C@H]3O)c2n1`, the “Log IC50” value in assay [1] was -7.81. In addition, in the assay filed under Rattus norvegicus, the “Recovery” value came out at 48%. For `CCCSc1nc(N)c2ncn([C@@H]3O[C@H](COP(=O)(O)OP(=O)(O)C(Cl)(Cl)P(=O)(O)O)[C@@H](O)[C@H]3O)c2n1`, the “Log IC50” value in assay [1] was -8.6. Further, the “Recovery” value in the assay listed under Rattus norvegicus is 93%. For `CSCCNc1nc(SCCC(F)(F)F)nc2c1ncn2[C@@H]1O[C@H](COP(=O)(O)OP(=O)(O)C(Cl)(Cl)P(=O)(O)O)[C@@H](O)[C@H]1O` [CANGRELOR], the “Log IC50” value in assay [1] is reported as -9.35. Further, the “Recovery” value in the assay listed under Rattus norvegicus stood at 79%.

Values taken from ChEMBL document CHEMBL1132412, “Antagonists of the platelet P2T receptor: a novel approach to antithrombotic therapy” (J Med Chem, 1999).
